Measured values from ChEMBL document CHEMBL5131507, “Identification of histone deacetylase 10 (HDAC10) inhibitors that modulate autophagy in transformed cells” (Eur J Med Chem, 2022).
Activity calls are given as the source filed them. No cut-off for these calls is given here.

Columns and labels:
[1] = target: T1, Histone deacetylase 1 (Homo sapiens, UniProt Q13547); test: Inhibition of recombinant human HDAC1 using ZMAL (Z-(Ac)Lys-AMC as substrate incubated for 20 mins at 1 uM and measured by homogenous fluorescence assay relative to control
[2] = target: T2, Protein deacetylase HDAC6 (Homo sapiens) (UniProt Q9UBN7); test: Inhibition of recombinant human HDAC6 using ZMAL (Z-(Ac)Lys-AMC as substrate incubated for 20 mins at 1 uM and measured by homogenous fluorescence assay relative to control
T2 sequence (whole entry): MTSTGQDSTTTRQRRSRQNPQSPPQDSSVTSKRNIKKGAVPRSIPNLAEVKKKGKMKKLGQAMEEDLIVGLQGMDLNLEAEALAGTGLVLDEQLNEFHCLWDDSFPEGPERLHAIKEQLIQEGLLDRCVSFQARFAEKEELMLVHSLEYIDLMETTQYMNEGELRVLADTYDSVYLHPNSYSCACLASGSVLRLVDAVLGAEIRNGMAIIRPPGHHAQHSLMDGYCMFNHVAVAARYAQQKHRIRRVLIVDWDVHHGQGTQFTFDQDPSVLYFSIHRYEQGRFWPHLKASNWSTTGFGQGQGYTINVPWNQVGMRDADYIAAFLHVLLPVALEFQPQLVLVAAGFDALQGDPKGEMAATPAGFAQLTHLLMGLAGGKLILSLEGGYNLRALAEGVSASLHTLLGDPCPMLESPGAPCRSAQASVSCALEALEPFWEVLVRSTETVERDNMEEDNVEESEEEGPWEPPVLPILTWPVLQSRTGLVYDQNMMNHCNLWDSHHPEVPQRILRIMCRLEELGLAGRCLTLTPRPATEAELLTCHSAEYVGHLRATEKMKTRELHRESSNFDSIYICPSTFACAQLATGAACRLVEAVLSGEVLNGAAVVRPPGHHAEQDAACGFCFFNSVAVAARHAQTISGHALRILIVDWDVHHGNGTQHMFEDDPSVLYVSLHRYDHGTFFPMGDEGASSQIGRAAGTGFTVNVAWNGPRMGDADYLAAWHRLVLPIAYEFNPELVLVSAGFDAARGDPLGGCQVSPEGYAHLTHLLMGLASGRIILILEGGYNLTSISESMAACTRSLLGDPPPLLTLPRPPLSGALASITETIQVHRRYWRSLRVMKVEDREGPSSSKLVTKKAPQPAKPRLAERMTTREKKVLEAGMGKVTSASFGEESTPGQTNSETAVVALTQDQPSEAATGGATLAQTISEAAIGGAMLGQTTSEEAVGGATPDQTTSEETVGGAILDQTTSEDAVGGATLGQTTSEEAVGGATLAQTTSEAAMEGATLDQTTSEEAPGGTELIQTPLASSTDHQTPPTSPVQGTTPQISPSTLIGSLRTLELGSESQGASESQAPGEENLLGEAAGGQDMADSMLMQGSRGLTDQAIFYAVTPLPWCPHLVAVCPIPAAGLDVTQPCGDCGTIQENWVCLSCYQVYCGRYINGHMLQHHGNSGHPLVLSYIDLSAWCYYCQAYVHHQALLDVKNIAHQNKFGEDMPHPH

[3] = test system: HEK293; test: Cytotoxicity against human HEK293 cells assessed as cell viability at 50 uM measured after 24 hrs by Alamar Blue assay; format: toxicity, cell-based; settings: hek293, 24 h
[4] = target: T1, Histone deacetylase 1; test: Inhibition of recombinant human HDAC1 using ZMAL (Z-(Ac)Lys-AMC as substrate incubated for 20 mins at 10 uM and measured by homogenous fluorescence assay relative to control
[5] = target: T3, Polyamine deacetylase HDAC10 (Danio rerio, UniProt F1QCV2); test: Inhibition of zebra fish HDAC10 using Ac-spermidine-AMC as substrate incubated for 25 mins and measured by fluorescence assay
T3 sequence (F1QCV2 whole entry): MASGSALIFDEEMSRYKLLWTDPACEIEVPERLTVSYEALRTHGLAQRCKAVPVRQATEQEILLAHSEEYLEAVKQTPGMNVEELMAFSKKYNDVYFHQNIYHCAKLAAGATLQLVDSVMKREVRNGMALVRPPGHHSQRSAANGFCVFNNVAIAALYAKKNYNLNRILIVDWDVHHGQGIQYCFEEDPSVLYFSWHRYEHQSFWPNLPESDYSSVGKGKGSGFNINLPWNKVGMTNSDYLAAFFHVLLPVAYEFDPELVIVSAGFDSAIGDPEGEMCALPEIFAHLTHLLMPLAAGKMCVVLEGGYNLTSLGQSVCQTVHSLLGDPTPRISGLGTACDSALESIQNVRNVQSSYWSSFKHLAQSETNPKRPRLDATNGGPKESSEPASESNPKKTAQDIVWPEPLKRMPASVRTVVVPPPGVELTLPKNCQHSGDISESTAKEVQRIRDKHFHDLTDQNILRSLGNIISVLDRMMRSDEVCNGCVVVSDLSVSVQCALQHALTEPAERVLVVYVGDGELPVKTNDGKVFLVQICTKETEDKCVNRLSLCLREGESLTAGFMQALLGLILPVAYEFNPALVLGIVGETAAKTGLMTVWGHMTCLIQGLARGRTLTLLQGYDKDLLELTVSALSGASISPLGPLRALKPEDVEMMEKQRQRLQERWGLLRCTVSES
Outline: (§1)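 Ac-spermidine-AMC at 10.5 μM final in pH 7.9 phosphate buffer (NaCl, EDTA, glycerol, Mesna, Tween 20); inhibitors in DMSO. 25 min at 25 °C, stopped with NDA in borate pH 9.5. Read at Ex 330/Em 390 nm; IC50 by nonlinear regression.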

[6] = target: T2, Protein deacetylase HDAC6 (Homo sapiens); test: Inhibition of recombinant human HDAC6 using ZMAL (Z-(Ac)Lys-AMC as substrate incubated for 20 mins at 10 uM and measured by homogenous fluorescence assay relative to control
[7] = target: T4, Histone deacetylase 8 (Homo sapiens) (UniProt Q9BY41); test: Inhibition of recombinant human HDAC8 using H2N-Arg- His-Lys(Ac)-Lys(Ac)-AMC as substrate incubated for 90 mins at 1 uM and measured after 20 mins by fluorescence assay relative to control
T4 sequence (whole entry): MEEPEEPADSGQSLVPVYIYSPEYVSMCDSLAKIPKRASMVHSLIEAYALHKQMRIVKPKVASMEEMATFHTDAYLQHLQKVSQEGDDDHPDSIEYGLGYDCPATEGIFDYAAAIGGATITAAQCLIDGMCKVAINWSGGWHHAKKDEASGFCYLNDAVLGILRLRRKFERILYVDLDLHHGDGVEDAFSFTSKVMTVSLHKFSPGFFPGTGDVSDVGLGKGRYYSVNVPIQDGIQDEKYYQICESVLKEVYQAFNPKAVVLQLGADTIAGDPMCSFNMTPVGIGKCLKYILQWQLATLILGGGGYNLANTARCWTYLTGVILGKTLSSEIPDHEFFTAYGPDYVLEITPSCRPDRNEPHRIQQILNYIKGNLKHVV
Outline: (§2)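 Recombinant hHDAC8 run per a commercial fluorometric HDAC8 kit protocol. Substrate H2N-Arg-His-Lys(Ac)-Lys(Ac)-AMC at 50 μM with enzyme and rising inhibitor concentrations, 90 min at 37 °C. Stop solution with inhibitor plus trypsin added, developed 20 min at 37 °C. Read at Ex 355/Em 460 nm.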

[8] = target: T5, Polyamine deacetylase HDAC10 (Danio rerio) (UniProt F1QCV2); test: Inhibition of zebra fish HDAC10 using Ac-spermidine-AMC as substrate incubated for 25 mins at 1 uM and measured by fluorescence assay relative to control; outline: as §1
T5 sequence (whole entry): T3 sequence (F1QCV2 whole entry)

[9] = target: T6, Histone deacetylase 8 (Homo sapiens, UniProt Q9BY41); test: Inhibition of recombinant human HDAC8 using H2N-Arg- His-Lys(Ac)-Lys(Ac)-AMC as substrate incubated for 90 mins and measured after 20 mins by fluorescence assay; outline: as §2
T6 sequence (Q9BY41 whole entry): T4 sequence (whole entry)

[10] = target: T7, Protein deacetylase HDAC6 (Homo sapiens, UniProt Q9UBN7); test: Inhibition of recombinant human HDAC6 using ZMAL (Z-(Ac)Lys-AMC as substrate incubated for 20 mins and measured by homogenous fluorescence assay
T7 sequence (Q9UBN7 whole entry): T2 sequence (whole entry)

[11] = target: T5, Polyamine deacetylase HDAC10 (Danio rerio); test: Inhibition of zebra fish HDAC10 using Ac-spermidine-AMC as substrate incubated for 25 mins at 10 uM and measured by fluorescence assay relative to control; outline: as §1
[12] = target: T4, Histone deacetylase 8 (Homo sapiens); test: Inhibition of recombinant human HDAC8 using H2N-Arg- His-Lys(Ac)-Lys(Ac)-AMC as substrate incubated for 90 mins at 10 uM and measured after 20 mins by fluorescence assay relative to control; outline: as §2
[13] = test system: MV4-11; test: Induction of autophagy in human MV4-11 cells assessed as increase in autophagic vesicles at 2 to 15 uM measured by cyto-ID green staining based flow cytometry assay; format: functional, cell-based; settings: dose 2-15 µM
Outline: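 MV4-11 cells exposed 2–15 μM for 24 h at 37 °C, 5% CO2, with 10 μM chloroquine added to all samples; solvent-treated control. Harvested, PBS-washed, stained with Cyto-ID Green (1:1000 in phenol-red-free RPMI with 5% FCS, 30 min, 37 °C), washed twice, read by flow cytometry. n = 3; two-way ANOVA.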

[14] = test system: SK-N-BE(2)-C; test: Induction of autophagy in human SK-N-BE(2)-C cells assessed as increase in lysosomal compartment measured by pH-dependent LysoTracker DND-99 fluorescence assay; format: functional, cell-based
Outline: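 SK-N-BE(2)-C neuroblastoma cells seeded at 1.5 × 10^5 per well, treated 24 h, then stained 1 h with 50 nM LysoTracker Red DND-99 in medium under standard culture conditions. Washed in ice-cold phenol-red-free RPMI, trypsinized 3 min at 37 °C, pelleted, resuspended in ice-cold phenol-red-free RPMI before measurement.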

[15] = test system: MV4-11; test: Induction of autophagy in human MV4-11 cells assessed as slight increase in HDAC10 at 2 to 15 uM measured by immunoblotting method; format: functional, cell-based; settings: dose 2-15 µM
[16] = target: T2, Protein deacetylase HDAC6 (Homo sapiens); test: Inhibition of HDAC6 in human MV4-11 cells assessed as fold-induction of tubulin acetylation at 15 uM measured by immunoblotting method; format: cell-based
Outline: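 MV4–11 cells treated 24 h with 2–15 μM test compounds or 0.5 μM marbostat-100 as HDAC6 reference, with solvent control. Whole-cell lysates immunoblotted for acetylated tubulin-α, β-actin as loading control. Blots quantified and expressed as fold change over untreated cells; n = 2.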

[17] = target: T1, Histone deacetylase 1; test: Inhibition of recombinant human HDAC1 using ZMAL (Z-(Ac)Lys-AMC as substrate incubated for 20 mins and measured by homogenous fluorescence assay

T1 sequence (Q13547 whole entry): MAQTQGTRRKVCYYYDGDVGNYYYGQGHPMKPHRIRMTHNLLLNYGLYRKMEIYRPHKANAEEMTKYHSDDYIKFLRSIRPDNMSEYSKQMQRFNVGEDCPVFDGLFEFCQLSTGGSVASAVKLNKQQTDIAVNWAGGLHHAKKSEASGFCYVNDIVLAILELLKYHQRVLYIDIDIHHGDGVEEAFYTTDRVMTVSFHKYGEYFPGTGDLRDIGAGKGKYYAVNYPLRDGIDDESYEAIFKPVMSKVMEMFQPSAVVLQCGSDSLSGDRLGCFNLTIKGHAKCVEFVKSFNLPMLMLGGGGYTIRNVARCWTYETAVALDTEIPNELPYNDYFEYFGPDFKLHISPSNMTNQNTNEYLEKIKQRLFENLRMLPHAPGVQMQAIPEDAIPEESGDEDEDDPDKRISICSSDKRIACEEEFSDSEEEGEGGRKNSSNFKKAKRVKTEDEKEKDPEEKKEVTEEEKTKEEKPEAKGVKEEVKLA

Compound: O=C(/C=C/C1CCN(Cc2cccc(Cl)c2)CC1)NO
- inhibition [1]: 24%
- inhibition [2]: 40%
- Activity [3]: 88.6%
- inhibition [4]: 67%
- IC50 [5]: 60 nM
- inhibition [6]: 83%

Compound: O=C(NO)c1ccc(CN2CCCCC2)cc1
- inhibition [7]: 5%
- Activity [3]: 92.6%
- inhibition [8]: 4%

Compound: O=C(/C=C/C1CCN(Cc2csc3ccccc23)CC1)NO
- inhibition [1]: 29%
- Activity [3]: 88.2%
- inhibition [4]: 66%
- IC50 [9]: 1300 nM
- IC50 [5]: 62 nM
- IC50 [10]: 1400 nM

Compound: CN1CCN(Cc2ccc(C(=O)NO)cc2)CC1
- inhibition [1]: 6%
- Activity [3]: 86.4%
- inhibition [4]: 54%
- IC50 [5]: 43 nM
- IC50 [10]: 280 nM

Compound: O=C(/C=C/C1CCN(Cc2ccc(-c3ccccc3)cc2)CC1)NO
- inhibition [1]: 22%
- inhibition [7]: 54%
- inhibition [2]: 29%
- Activity [3]: 55%
- inhibition [4]: 56%
- inhibition [11]: 46%
- inhibition [12]: 91%
- inhibition [6]: 72%

Compound: O=C(/C=C/C1CCN(CCc2c[nH]c3ccccc23)CC1)NO
- Activity [13]: Active
- inhibition [1]: 7%
- Activity [3]: 77.3%
- inhibition [4]: 54%
- IC50 [5]: 29 nM
- Activity [14]: Active
- IC50 [10]: 4800 nM

Compound: CN1CCc2c(c3ccccc3n2Cc2ccc(C(=O)NO)cc2)C1 [TUBASTATIN A]
- IC50 [5]: 220 nM

Compound: Cn1cc(CN2CCC(/C=C/C(=O)NO)CC2)c2ccccc21
- inhibition [1]: 12%
- Activity [15]: Active
- Activity [3]: 68.2%
- inhibition [4]: 67%
- IC50 [9]: 920 nM
- IC50 [5]: 58 nM
- fold change (FC) [16]: 36
- IC50 [10]: 2420 nM

Compound: O=C(/C=C/C1CCN(Cc2ccc(Cl)cc2)CC1)NO
- Activity [3]: 84.6%
- IC50 [9]: 950 nM
- IC50 [5]: 33 nM
- IC50 [10]: 430 nM
- IC50 [17]: 9000 nM

Compound: Cc1ccc(CN2CCC(/C=C/C(=O)NO)CC2)cc1
- Activity [3]: 104.9%
- inhibition [11]: 23%

Compound: O=C(NO)c1ccc(CNCc2cccs2)cc1
- inhibition [1]: 15%
- Activity [3]: 71.6%
- inhibition [4]: 68%
- IC50 [9]: 3200 nM
- IC50 [5]: 106 nM
- IC50 [10]: 158 nM

Compound: O=C(/C=C/C1CCN(CCc2ccccc2)CC1)NO
- Activity [3]: 54.4%
- IC50 [5]: 11 nM
- IC50 [10]: 4400 nM
- IC50 [17]: 16000 nM

Compound: O=C(/C=C/C1CCN(Cc2cccc3ccccc23)CC1)NO
- Activity [15]: Active
- Activity [3]: 51.6%
- IC50 [5]: 20 nM
- fold change (FC) [16]: 36
- IC50 [10]: 3700 nM
- IC50 [17]: 3000 nM

Compound: O=C(NO)c1ccc(CNCc2ccccc2)cc1
- inhibition [1]: 19%
- Activity [3]: 77.1%
- inhibition [4]: 49%
- IC50 [9]: 3500 nM
- IC50 [5]: 37 nM
- IC50 [10]: 210 nM

Compound: O=C(/C=C/C1CCN(Cc2ccccc2)CC1)NO
- inhibition [1]: 12%
- inhibition [2]: 34%
- Activity [3]: 100.9%
- inhibition [4]: 62%
- IC50 [5]: 530 nM
- inhibition [6]: 89%

Compound: O=C(NO)c1ccc(CNCc2ccsc2)cc1
- inhibition [1]: 16%
- Activity [3]: 81.5%
- inhibition [4]: 50%
- IC50 [9]: 1900 nM
- IC50 [5]: 24 nM
- IC50 [10]: 177 nM
